Reference: ChEMBL document CHEMBL2429859, “Inhibiting aberrant signal transducer and activator of transcription protein activation with tetrapodal, small molecule Src homology 2 domain binders: promising agents against multiple myeloma” (J Med Chem, 2013)
The source made the active and inactive calls. The calls are words filed in the database; no cut-off is given here.

Assays:
[1] = molecular target: T1, Signal transducer and activator of transcription 1-alpha/beta (Homo sapiens, UniProt P42224); test: Binding affinity to Stat1 (unknown origin) using 5-FAM-GpYLPQTV-NH2 as probe assessed as phosphopetide complex formation after 30 mins by fluorescence polarization assay
T1 sequence (P42224 whole entry): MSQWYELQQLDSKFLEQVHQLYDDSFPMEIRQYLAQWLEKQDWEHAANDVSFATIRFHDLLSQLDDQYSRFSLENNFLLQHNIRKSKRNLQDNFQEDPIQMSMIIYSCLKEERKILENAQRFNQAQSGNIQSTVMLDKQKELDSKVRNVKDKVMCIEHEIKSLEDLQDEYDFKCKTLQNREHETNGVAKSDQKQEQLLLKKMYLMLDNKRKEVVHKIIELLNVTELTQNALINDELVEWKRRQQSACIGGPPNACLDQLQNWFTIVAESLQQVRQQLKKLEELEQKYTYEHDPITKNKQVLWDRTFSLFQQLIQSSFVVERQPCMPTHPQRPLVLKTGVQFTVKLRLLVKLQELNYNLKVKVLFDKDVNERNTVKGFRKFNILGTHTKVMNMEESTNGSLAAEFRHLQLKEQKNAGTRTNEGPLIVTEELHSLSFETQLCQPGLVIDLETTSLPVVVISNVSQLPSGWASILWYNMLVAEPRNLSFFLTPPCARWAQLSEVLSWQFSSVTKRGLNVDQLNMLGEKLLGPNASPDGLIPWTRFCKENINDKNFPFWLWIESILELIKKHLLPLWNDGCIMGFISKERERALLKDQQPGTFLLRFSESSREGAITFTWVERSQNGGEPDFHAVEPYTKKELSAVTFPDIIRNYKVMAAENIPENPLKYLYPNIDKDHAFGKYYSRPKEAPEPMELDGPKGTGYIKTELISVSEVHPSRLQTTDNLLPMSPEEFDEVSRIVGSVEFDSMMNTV
In short: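 Fluorescence polarization. Recombinant STAT protein was incubated with the 5-FAM-GpYLPQTV-NH2 peptide probe and inhibitor for 30 min. Polarized fluorescence was plotted against inhibitor concentration, and IC50 was obtained by fitting a dose-response curve.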

[2] = molecular target: T2, Signal transducer and activator of transcription 1-alpha/beta (Homo sapiens) (UniProt P42224); test: Inhibition of IFNgamma-induced Stat1 phosphorylation in serum-starved human U937 cells at 10 to 20 uM incubated for 4 hrs prior to IFNgamma induction measured after 15 mins by phopsho-flow cytometric analysis; type: cell-based; details: U-937
T2 sequence (whole entry): T1 sequence (P42224 whole entry)
In short: (§1)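 Serum-starved U937 cells were pretreated with compound for 4 h, then stimulated 15 min with IL-6 (Stat3), GM-CSF (Stat5) or IFN (Stat1). Phosphorylation of each STAT was quantified by phospho-flow cytometry.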

[3] = molecular target: T3, Signal transducer and activator of transcription 5A (Homo sapiens) (UniProt P42229); test: Inhibition of GM-CSF-induced Stat5 phosphorylation in serum-starved human U937 cells at 10 to 20 uM incubated for 4 hrs prior to GM-CSF induction measured after 15 mins by phopsho-flow cytometric analysis; type: cell-based; details: U-937; in short: as §1
T3 sequence (whole entry): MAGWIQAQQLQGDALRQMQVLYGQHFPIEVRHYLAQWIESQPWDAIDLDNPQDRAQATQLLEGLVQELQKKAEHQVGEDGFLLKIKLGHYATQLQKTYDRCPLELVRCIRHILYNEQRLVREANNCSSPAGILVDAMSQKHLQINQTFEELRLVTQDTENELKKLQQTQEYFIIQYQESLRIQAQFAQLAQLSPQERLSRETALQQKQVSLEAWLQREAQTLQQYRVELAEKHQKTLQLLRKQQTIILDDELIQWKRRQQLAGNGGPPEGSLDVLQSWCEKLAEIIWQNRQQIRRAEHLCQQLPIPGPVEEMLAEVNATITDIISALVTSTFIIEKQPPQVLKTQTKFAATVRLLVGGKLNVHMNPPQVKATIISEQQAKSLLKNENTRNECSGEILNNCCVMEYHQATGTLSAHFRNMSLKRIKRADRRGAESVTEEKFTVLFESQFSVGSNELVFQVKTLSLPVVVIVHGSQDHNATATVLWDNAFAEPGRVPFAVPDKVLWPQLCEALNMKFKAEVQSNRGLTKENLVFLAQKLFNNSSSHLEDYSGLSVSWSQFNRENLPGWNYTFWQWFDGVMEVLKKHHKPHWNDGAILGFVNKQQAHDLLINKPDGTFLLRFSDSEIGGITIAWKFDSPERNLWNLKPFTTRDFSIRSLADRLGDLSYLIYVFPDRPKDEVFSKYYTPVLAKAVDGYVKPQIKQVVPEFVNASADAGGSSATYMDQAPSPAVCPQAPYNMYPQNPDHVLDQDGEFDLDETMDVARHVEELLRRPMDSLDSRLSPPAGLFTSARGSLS

[4] = molecular target: T4, Signal transducer and activator of transcription 3 (Homo sapiens, UniProt P40763); test: Inhibition of Stat3 in human JJN-3 cells assessed as downregulation of survivin protein expression; type: cell-based
In short: (§2)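 Treated cells were washed in cold PBS and lysed 30 min on ice in Tris-HCl pH 7.4/NaCl/EDTA/1% NP-40 with PMSF, vanadate and protease inhibitors. Lysates were Bradford-normalized, and 10-30 µg protein was run on 7-10% SDS-PAGE and transferred to PVDF. Blots were blocked in 5% BSA/TBST, probed overnight at 4 °C, then with HRP secondary, and detected by ECL.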

[5] = molecular target: T4, Signal transducer and activator of transcription 3; test: Inhibition of Stat3-mediated luciferase expression in human XG6 cells after 6 hrs; type: cell-based
In short: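 Myeloma cells stably carried a Stat3-driven firefly luciferase reporter (puromycin-selected) and a CMV-driven Renilla luciferase internal control (hygromycin-selected), each selected for 2 weeks. After drug treatment, dual luciferase activity was read as relative luciferase units, firefly/Renilla.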

[6] = molecular target: T4, Signal transducer and activator of transcription 3; test: Inhibition of Stat3 phosphorylation in human JJN-3 cells after 6 hrs by Western blot analysis; type: cell-based; in short: as §2
[7] = tested on: XG7; test: Cytotoxicity against human XG7 cells assessed as inhibition of cell viability after 72 hrs by MTT assay; type: functional, cell-based
In short: (§3)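 Myeloma lines were seeded at 1-3 x 10^4 cells per well onto compound or vehicle, in triplicate, and cultured 72 h at 37 °C in 5% CO2. Viability was measured colorimetrically by MTT assay relative to DMSO control. EC50 was fitted to a standard dose-response curve where applicable.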

[8] = tested on: UTMC2; test: Cytotoxicity against human UTMC2 cells assessed as inhibition of cell viability after 72 hrs by MTT assay; type: functional, cell-based; in short: as §3
[9] = tested on: RPMI-8226; test: Cytotoxicity against human RPMI8226 cells assessed as inhibition of cell viability after 72 hrs by MTT assay; type: functional, cell-based; in short: as §3
[10] = tested on: NCI-H929; test: Cytotoxicity against human NCI-H929 cells assessed as inhibition of cell viability after 72 hrs by MTT assay; type: functional, cell-based; in short: as §3
[11] = tested on: OCI-AML2; test: Cytotoxicity against human OCI-AML2 cells assessed as cell viability after 72 hrs by MTS assay; type: functional, cell-based; details: OCI-AML2, 72 h
In short: (§4)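 Cells were seeded at 1-3 x 10^4 per well into wells already holding compound or vehicle, in triplicate. Incubation was 72 h at 37 °C in 5% CO2. Viability was read by MTS colorimetry relative to DMSO control, and EC50 was fitted to a standard dose-response curve where applicable.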

[12] = Cytotoxicity against human MDA468 cells assessed as cell viability after 72 hrs by MTS assay; type: functional, cell-based; details: MDA-MB-468, 72 h; in short: as §4

T4 sequence (P40763 whole entry): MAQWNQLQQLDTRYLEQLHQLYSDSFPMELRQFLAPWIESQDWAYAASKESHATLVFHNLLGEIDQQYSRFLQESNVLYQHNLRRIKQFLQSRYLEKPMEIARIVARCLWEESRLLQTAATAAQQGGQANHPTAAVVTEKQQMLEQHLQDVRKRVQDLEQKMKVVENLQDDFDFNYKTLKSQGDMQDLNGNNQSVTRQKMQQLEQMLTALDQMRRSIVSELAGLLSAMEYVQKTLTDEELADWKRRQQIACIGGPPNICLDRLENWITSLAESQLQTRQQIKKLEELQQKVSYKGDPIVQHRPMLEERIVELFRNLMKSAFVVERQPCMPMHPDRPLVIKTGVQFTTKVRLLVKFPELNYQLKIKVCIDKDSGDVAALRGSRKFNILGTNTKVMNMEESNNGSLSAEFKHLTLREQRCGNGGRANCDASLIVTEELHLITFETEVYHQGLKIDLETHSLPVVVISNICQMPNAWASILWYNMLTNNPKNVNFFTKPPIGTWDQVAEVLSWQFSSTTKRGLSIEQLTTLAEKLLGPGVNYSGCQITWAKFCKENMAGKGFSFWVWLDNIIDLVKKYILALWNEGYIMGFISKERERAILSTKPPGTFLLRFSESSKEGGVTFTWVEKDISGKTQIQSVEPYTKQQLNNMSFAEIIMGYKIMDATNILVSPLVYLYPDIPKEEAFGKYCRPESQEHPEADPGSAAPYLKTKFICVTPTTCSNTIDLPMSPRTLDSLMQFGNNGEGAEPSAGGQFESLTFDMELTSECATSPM

| IC50 [1] | inhibition [2] | inhibition [3] | inhibition [5] | inhibition [6] | Structure (SMILES) | inhibition [4] | inhibition [7] | inhibition [8] | inhibition [9] | inhibition [10] | IC50 [11] | IC50 [12] |
| --- | --- | --- | --- | --- | --- | --- | --- | --- | --- | --- | --- | --- |
| 5.8 µM | Active | Active | Dose-dependent effect | Dose-dependent effect | Cc1ccc(S(=O)(=O)N(CC(=O)N(Cc2ccc(C3CCCCC3)cc2)c2ccc(C(=O)O)c(O)c2)Cc2ccccc2C(F)(F)F)cc1 | inactive | Dose-dependent effect | Dose-dependent effect | Dose-dependent effect | Dose-dependent effect | 12 µM | 11 µM |
| 10.9 µM | Active | Active | Dose-dependent effect | Dose-dependent effect | O=C(O)c1ccc(N(Cc2ccc(C3CCCCC3)cc2)C(=O)CN(Cc2ccccc2C(F)(F)F)S(=O)(=O)c2c(F)c(F)c(F)c(F)c2F)cc1O | inactive | Dose-dependent effect | Dose-dependent effect | Dose-dependent effect | Dose-dependent effect | 4.6 µM | 8.1 µM |
